Screening data: PubChem BioAssay, The Scripps Research Institute Molecular Screening Center
STAT1 inh = STAT1 signaling inhibition; NIH 3T3 STAT1-luciferase reporter, IFN-gamma, luminescence; inhibition, % at 5.5 µM; 0.35% of 200,000 active; AID 920;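 active means inhibition above a set limit, the mean inhibition across all tested compounds plus 3 SD, cut at about 34% in these data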;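 further: 0% = IFN-gamma with DMSO and 100% = IFN-gamma with 300 µM nifuroxazide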
STAT3 act = STAT3 signaling activation. U3A cells, IL-6 STAT3-luciferase reporter, luminescence; 100% = signal with IL-6 EC80 alone. activation (% of control), % at 5.6 µM. 0.91% of 190,000 active;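 active means activation above the screen-wide mean of compound activation plus 3 SD, cut at about 130% in these data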;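 further: 0% = background luminescence of wells with medium and substrate only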
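System – human U3A cells carrying STAT3-luciferase construct · Probe or stimulus – Interleukin-6, 33 ng/mL · Schedule – compound 1 h, then IL-6 6 h at 37 °C · Signal – luminescence from STAT3-driven luciferase reporter · Evaluation – percent of IL-6-only median luminescence · Benchmarks – IL-6-only high control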
STAT3 inh = inhibitors of IL-6 induced STAT3 signaling | U3A cells, IL-6 STAT3-luciferase reporter, luminescence; host cell line lacks STAT1 | inhibition, % at 5.5 µM | 0.89% of 190,000 active | AID 862;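 active means inhibition above the mean inhibition across all screened compounds plus 3 SD, cut at about 44% in these data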;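 further: 0% = DMSO only wells and 100% = 100 µM nifuroxazide control wells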
STAT1 activator = increases IFN-gamma driven STAT1 reporter signal. activation (% of control), % at 5.5 µM. 2.6% of 200,000 active. NIH 3T3 STAT1-luciferase reporter, luminescence; 100% = IFN-gamma alone, no compound;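 active means activation above the screen-wide mean activation plus 3 SD, cut at about 130% in these data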;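 further: raw ratio to IFN-gamma control signal so 100% means no change and 0% no light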
* marks the source's active call; other numbers are inactive results. Compounds with a hit are over-represented: about 4.3% of the library has one in this group of screens.

SMILES	STAT1 inh	STAT3 act	STAT3 inh	STAT1 activator
c1ccc2nc(-c3nc4ccccc4o3)ccc2c1	38*	36	80*	64
Cc1ccccc1C(=O)Nc1ccc(Br)cn1	-37	96	15	134*
O=C(Nc1ccc(Oc2ccccc2)cc1)C1CCCO1 (stereo unspecified)	-36	102	2	132*
O=[N+]([O-])c1cc(/C=N/O)ccc1Oc1cccc(Cl)c1	-4	108	-2	102
COc1ccccc1NC(=O)NCCN1C(=O)C2C3C=CC(C3)C2C1=O (stereo unspecified)	3	104	5	97
CC(=O)c1cccc(NC(=O)c2cc3nc(C)cc(C)n3n2)c1	-48	105	-4	145*
Fc1ccc(/C=N/Nc2ncnc3nc[nH]c23)cc1F	-20	85	18	118
CNC(=O)c1ccc(-c2ccc(OC)cc2)s1	-42	88	17	138*
COc1ccc(OC)c(NC(=O)Cn2c(CCC(=O)O)ccc2-c2ccccc2)c1	-5	134*	-37	105
CCOC(=O)CC1C(=O)NCCN1C(=O)c1cc2c(=O)n3ccccc3nc2s1 (stereo unspecified)	3	120	-19	97
COc1ccc(OCCCSc2ncccn2)cc1	-46	99	7	142*
Nc1c(-c2ccc(Cl)cc2)cnn1-c1cccc(C(F)(F)F)c1	-24	92	20	121
O=C(Nc1ccc(N2CCOCC2)c([N+](=O)[O-])c1)c1ccco1	-38	104	0	132*
N/C(=N\OCc1ccc([N+](=O)[O-])cc1)c1ccccn1	90*	12	110*	16
O=C(Nc1nc(-c2ccc(Cl)s2)cs1)c1cccs1	-13	102	4	111
Cc1ccc(/C=N/NC(=O)Nc2ccccc2)o1	-54	103	-3	148*
CCOC(=O)C1CCN(C(=O)COC(=O)CNC(=O)c2ccc(OC)cc2)CC1	14	101	1	86
O=C(N/N=C/c1cccc(F)c1)c1ccc(Cl)cc1	-41	96	10	138*
COc1ccc(/C(O)=C2/C(=O)C(=O)N(CCN3CCOCC3)C2c2ccccn2)cc1 (stereo unspecified)	-47	98	7	143*
Cn1cc(C(=O)NCc2ccc(F)cc2)cn1	4	98	8	98
COc1ccc(NC2=NCC(Cc3ccc(Br)cc3)S2)cc1 (stereo unspecified)	1	92	11	98
CCCCC1CCC(c2nc(-c3cccnc3)no2)CC1 (stereo unspecified)	0	105	1	101
CC1(C)O[C@@H]2C[C@H]3[C@@H]4CCC5=CC(=O)C=C[C@]5(C)[C@@]4(F)[C@@H](O)C[C@]3(C)[C@]2(C(=O)CO)O1	-25	100	3	122
O=C(N/N=C/C(Br)=C/c1ccccc1)c1n[nH]c2c1CCC2	-50	137*	-35	146*
Cc1ccccc1-c1nnc(NC(=O)c2cc3ccccc3oc2=O)s1	-3	100	0	103
SMILES	STAT1 inh	STAT3 act	STAT3 inh	STAT1 activator
O=C(NCCc1ccccc1)c1cnc2sccn2c1=O	-37	99	1	136*
O=C(CNC(=O)c1ccccc1)OC1CCCCC1	-38	99	7	135*
Cc1n[nH]c(=O)n1-c1ccc(OCc2ccccc2)cc1	-26	107	-2	122
Cn1nc(Oc2ncc(C(F)(F)F)cc2Cl)cc1C(F)(F)F	0	94	9	100
O=C1c2cccnc2C(Nc2ccc(Br)cc2Br)N1Cc1cccs1 (stereo unspecified)	-6	111	-10	104
O=C(Nc1nc(-c2ccc(Cl)s2)cs1)c1ccco1	-32	93	11	130*
O=[N+]([O-])c1cccnc1N/N=C/c1ccccc1O	-34	93	9	130*
C=CCOc1ccc(C(=O)CC)cc1OC	1	78	28	99
O=[N+]([O-])c1cc(/C=N/O)ccc1Oc1ccccc1Cl	-37	122	-15	131*
Cc1ccc(-c2nc(N)n(C(=O)c3ccco3)n2)cc1	-12	99	4	110
O=C(COC(=O)C12CC3CC(CC(C3)C1)C2)Nc1nc2c(F)c(F)c(F)cc2s1	1	98	3	99
CCOC(=O)c1c(C)[nH]c(C(=O)COC(=O)[C@H](C)NC(=O)c2ccccc2Cl)c1C	-8	96	9	107
